# Source: PubChem BioAssay
# Sampled rows, rich in hits. Any-hit rate of the full collection: about 1.8%.
# TNF death inh – inhibitors of TNF-alpha induced necroptosis in Jurkat FADD-/- cells. activation (protection from cell death), % at 10 µM. Jurkat FADD-/- TNF necroptosis rescue, ATP luminescence, 24 h; 0 = TNF only, 100 = no-TNF cells. 0.068% of 220,000 active;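 active = activation, meaning protection from cell death, of at least 50% relative to plate controls; inactive = activation below 50%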;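 note: necroptosis triggered by 40 ng/mL TNF-alpha added together with compound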
# L929 necroptosis – blocks zVAD induced death of L929 cells; L929 zVAD necroptosis rescue, ATP luminescence, 24 h; with zVAD 60 µM; viability rescue, % at 10 µM; 0.38% of 220,000 active; AID 1377;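 active = activation, scaled between plate controls, above about 75%, limit read from the data; inactive = activation under that limit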;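 note: 0% = zVAD with DMSO and 100% = DMSO alone without zVAD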
# Autophagy mod – modulators of autophagy. MEF GFP-LC3 puncta imaging; test concentration mostly 10 µM. calls only at 10 µM (by protocol). 0.98% of 190,000 active;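 active = percentage of spot-positive cells more than 3 SD above its plate mean, without a fluorescence outlier flag or 80% toxicity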;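 note: spot-positive cell cutoff set from DMSO-treated cells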
# Furin inh – human furin inhibition | purified furin, fluorogenic substrate cleavage | P09958 | inhibition, % at 20 µM or 30 µM | 0.061% of 220,000 active; in the data active = inhibition above about 25%
# Target sequence (P09958 108-714 limits assumed): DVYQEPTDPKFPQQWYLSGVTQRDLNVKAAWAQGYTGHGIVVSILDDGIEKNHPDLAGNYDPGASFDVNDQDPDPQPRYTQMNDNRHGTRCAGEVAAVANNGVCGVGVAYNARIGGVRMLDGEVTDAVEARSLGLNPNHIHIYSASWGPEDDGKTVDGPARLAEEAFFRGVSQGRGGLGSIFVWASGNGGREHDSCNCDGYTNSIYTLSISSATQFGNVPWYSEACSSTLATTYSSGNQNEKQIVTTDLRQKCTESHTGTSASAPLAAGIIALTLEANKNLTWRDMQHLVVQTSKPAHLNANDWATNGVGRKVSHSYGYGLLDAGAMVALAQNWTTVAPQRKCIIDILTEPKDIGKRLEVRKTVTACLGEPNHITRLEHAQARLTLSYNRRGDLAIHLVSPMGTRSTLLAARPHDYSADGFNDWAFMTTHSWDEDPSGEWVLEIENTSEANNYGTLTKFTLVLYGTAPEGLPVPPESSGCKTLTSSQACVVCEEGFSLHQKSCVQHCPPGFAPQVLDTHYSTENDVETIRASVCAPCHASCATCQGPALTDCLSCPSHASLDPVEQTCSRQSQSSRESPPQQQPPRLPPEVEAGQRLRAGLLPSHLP
# Dynein transport – blocks dynein driven cargo transport along microtubules | 0.47% of 220,000 active | z-score, hits read low | AID 1381 | 3617.4 mouse cells, GR-EGFP nuclear translocation imaging; test concentration mostly 20 µM; stimulated with dexamethasone, 1 µM; stronger effect = lower value;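 active = plate z-score of nuclear minus cytoplasmic receptor signal below a set negative limit, without overly bright fluorescence or cell loss, cut at about -3.5 in these data, passing the limit was not always enough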;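 note: z-score of nuclear minus cytoplasmic ring GR-EGFP intensity difference per well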
#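 Buffer or medium: Induction medium lacking tetracycline, stripped serum | Also added: Dexamethasone agonist, 1.0 µM final, for 30 min | Timing: 48 h induction, 1 h compound, 30 min dex at 37 °C | Detection: Formaldehyde fixation, Hoechst nuclear stain, 10x automated fluorescence imaging | Measure: Nuclear versus cytoplasmic GR-EGFP signal, averaged per well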
# HSV replic up – increases HSV replication in cells | maximum fold increase | 0.005% of 220,000 active | HSV replication augmentation in cells, fold increase; in the data active = maximum fold increase above about 1.5; tested in PC3 cells
# zVAD death conf – confirmed blocker of zVAD induced death in L929 cells; shares compounds with L929 necroptosis; L929 zVAD-induced necroptosis rescue, ATP luminescence, 24 h; activation (protection from necroptosis), % at 10 µM; 16% of 760 active; AID 463117;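 active = mean protection from necroptosis of at least 50% over duplicate tests; inactive = mean protection below 50%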;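 note: 0% = cells with zVAD alone and 100% = vehicle cells without zVAD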
# * hit, by the source's call; i = inactive; · = no result shown.
SMILES,TNF death inh,L929 necroptosis,Autophagy mod,Furin inh,Dynein transport,HSV replic up,zVAD death conf
Cc1ccc(NC(=O)COc2ccc(-c3nnco3)cc2)cc1S(=O)(=O)N1CCOCC1,-0.1,78.4*,i,-15.0,-0.432,i,2.5
O=C(Nc1nccs1)c1cccc(NC(=O)C(F)(F)F)c1,15.1,97.0*,·,-12.9,-0.0134,i,46.6
CCCCCCNc1nc(-c2ccc(OC)cc2)c(CCC(=O)O)s1,0.6,2.4,i,-15.4,-0.524,i,·
Cc1ccc(C(=O)Nc2cccc(C(F)(F)F)c2)cc1Nc1ncnc2nc[nH]c12,-4.0,82.3*,·,-25.0,-0.614,i,71.6*
CC(=O)Nc1nc2ccc(Br)cc2s1,-4.1,80.1*,i,-10.0,-0.594,·,34.8
O=C(Nc1ncc2c(n1)-c1ccccc1CC2)C1CC1,-4.2,76.1*,i,-8.2,0.417,i,2.2
CCOC(=O)/C=C1\Nc2ccccc2OC1=O,9.5,94.0*,i,-4.4,0.809,i,2.7
COc1cc(/C=N/Nc2ccccn2)ccc1O,42.8,87.0*,·,-0.1,-0.381,i,74.7*
O=C(CCl)Nc1c[nH]c(=O)[nH]c1=O,44.5,80.6*,i,-9.8,-0.365,i,12.3
Cc1nc2ccc(S(=O)(=O)N(C)CC(=O)Nc3ccccc3F)cc2s1,1.2,0.4,i,-13.6,-0.57,i,·
CCCCN(C(=O)Cn1ncc(Cl)c(Cl)c1=O)c1c(N)n(CC(C)C)c(=O)[nH]c1=O,-3.9,2.2,·,-33.2,-1.29,i,·
CCOC(=O)c1cccc(NC(=O)Nc2ccc(OCC)cc2)c1,-1.7,75.8*,i,-11.2,-0.565,i,1.9
Cc1nc2ccccc2nc(=O)c1NNc1ccccc1,4.7,76.5*,i,0.6,-0.29,i,3.2
COc1ccccc1N1CCN(C(=O)CN(C)S(=O)(=O)c2ccc3c(c2)c(=O)n(C)c(=O)n3C)CC1,0.2,3.9,i,-18.8,-0.408,i,·
CCOc1ccc(NC(=O)CSC2=NCCN2)cc1,-0.6,5.1,i,-13.7,0.453,i,·
Cc1ccc(C(=O)COC(=O)c2cn3ccccc3n2)cc1,-0.4,2.4,i,-11.9,0.599,i,·
CC(=O)Nc1ccc2c(c1)ncn2-c1ccccc1,1.3,68.0,·,-33.9,-2.04,i,·
Cc1ccc(C(=O)Nc2cccc(C(F)(F)F)c2)cc1Nc1cnccn1,-0.1,81.9*,·,-25.7,-0.036,i,70.3*
Clc1ccc(C(c2nnnn2C2CCCC2)N2CCN(Cc3ccncc3)CC2)cc1 (stereo not given),2.3,0.6,i,-8.1,-0.24,i,·
O=c1[nH]c2ccccc2c2ccccc12,-0.6,78.9*,i,-10.5,-0.161,i,2.2
CCOc1cc(N2CCOCC2)c(OCC)cc1NC(C)C(=O)N1CCC(C)CC1 (stereo not given),-1.4,-0.9,i,-9.6,2.09,i,·
C#CCCOC(=O)N1C2=NC(C(=O)OC)=C(C(=O)OC)[C@@H]3N(CC=C)c4ccccc4[C@]23C[C@H]1C(=O)OC,0.0,-0.9,·,-3.0,0.614,i,·
CC(C)C(=O)Nc1nc2ccc(S(C)(=O)=O)cc2s1,-10.1,84.0*,i,0.0,2.64,i,9.2
O=C(Nc1ccccc1)Nc1nccs1,7.2,84.6*,i,4.4,-0.16,i,7.9
Cc1ccc(S(=O)(=O)Nc2ccc(Cl)cc2)cc1NC(=O)c1cc2c(s1)CCCC2,0.9,1.0,i,-14.5,-0.542,i,·
SMILES,TNF death inh,L929 necroptosis,Autophagy mod,Furin inh,Dynein transport,HSV replic up,zVAD death conf
COc1ccc(-n2cnc3cc(NC(=O)c4ccco4)ccc32)cc1,3.5,82.6*,i,-22.3,-0.845,i,47.3
Oc1cccc2cc3cccc(O)c3c(O)c12,-1.3,-0.1,i,-23.9,-0.316,i,·
COc1ccc(N/N=C(\C#N)C(N)=O)cc1,1.6,0.9,i,5.4,-0.47,i,·
Cc1onc(-c2c(F)cccc2Cl)c1-c1nnc(-c2cccc3ccccc23)o1,2.3,0.0,·,-22.2,1.06,i,·
C=CCOc1ccc(/C=C/C(=O)Nc2ccc(C(=O)NC)cc2)cc1,-0.1,·,i,-6.7,0.271,i,·
Cc1cnc(NC(=O)c2ccc(OCC3CCCO3)cc2)s1 (stereo not given),38.2,75.2*,i,2.3,0.472,i,74.9*
O=C(O)Cc1cc(C(=O)Nc2ccc(Br)cc2)sc1-c1ccccc1,0.8,0.9,i,-14.2,-0.15,i,·
COc1ccc(/C=C2\N=C(SC)NC2=O)cc1,64.3*,90.7*,i,2.4,1.09,i,76.9*
CCOC(=O)C1C(=O)NC(c2ccccc2)=NC1c1cccc(Br)c1 (stereo not given),-0.2,0.8,i,-13.3,-0.349,i,·
COCCCNC(=O)c1c(N)n(-c2cccc(S(N)(=O)=O)c2)c2nc3ccccc3nc12,-3.2,-0.8,i,-15.6,-0.0403,i,·
Cc1ccc2nc(NC(=O)CCNS(=O)(=O)c3cccs3)sc2c1,2.9,-1.2,i,-6.8,3.67,i,·
Cc1ccc2c(c1)S/C(=C/c1ccc[n+](C)c1)N2CCO,-1.5,-0.1,i,-5.3,-0.634,i,·
Clc1ncc(CSc2ccccc2)s1,17.9,90.6*,i,-25.9,-0.625,i,49.9
CN1CCc2c(sc(/N=C/c3cc(C(C)(C)C)ccc3O)c2C#N)C1,-4.5,0.3,·,-12.5,2.65,i,·
COc1cccc(NC(=O)NC(C)C2CC3CCC2C3)c1 (stereo not given),0.9,75.0*,i,-29.4,-1.08,i,30.5
COc1cc(OC)c(OC)cc1CNCCSc1nnnn1C,1.2,1.6,i,-12.0,2.42,i,·
CCCc1cc(C(=O)Nc2nccs2)cs1,38.3,98.6*,i,-7.4,-0.797,i,80.3*
Cc1ccc(NC(=O)COc2ncnc3ccccc23)cc1S(=O)(=O)N1CCOCC1,1.4,0.3,i,-12.4,0.00746,i,·
Cc1oc(S(=O)(=O)N(C)C)cc1C(=O)Nc1ccc(Cl)cc1,1.7,0.4,·,-33.7,-1.21,i,·
COc1ccccc1-n1cnc2cc(NC(=O)c3ccco3)ccc21,-11.8,8.2,i,-8.4,0.149,i,·
Nc1ncc(Br)cc1S(=O)(=O)NCCC(=O)N1CCN(c2ncccn2)CC1,17.9,91.6*,i,-14.5,0.288,i,2.7
O=C(COC(=O)c1ccc(-c2nnc(-c3ccccc3)o2)cc1)c1ccccc1,0.3,77.5*,i,-21.4,-0.717,i,0.4
Cc1cc(N/N=C/c2ccncc2)nc2ccccc12,50.4*,81.2*,i,-13.9,0.727,i,77.1*
O=C(Nc1ccc(N2CCN(C(=O)c3ccco3)CC2)cc1)C(c1ccccc1)c1ccccc1,2.0,75.8*,i,-3.4,-0.243,i,20.8
CC(=O)N1CCN(c2ccc(NC(=O)c3ccc(Br)o3)cc2Cl)CC1,2.8,32.7,i,-17.3,0.556,i,·
